Columns and labels:
[1] = test system: Oryctolagus cuniculus; assay: Oral bioactivity expressed as %inhibition after 4 hours of drug administration (dose 50 mg/kg) in rabbit bioassay; assay type: functional
Outline: (§1)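 Plasma was taken before dosing and at 1, 2 and 4 h. Plasma (0.2 mL) was hexane-extracted, dried and redissolved in chloroform/methanol 2:1. It was then tested for ACAT inhibition in the liver microsomal assay alongside spiked standards and a 2.5 µM CI-976 reference.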

[2] = test system: Rattus norvegicus; assay: Percent change in High Density Lipoproteins (HDL) in Chronic Cholesterol -Fed rat model at a dose 30 mg/kg; assay type: functional
Outline: (§2)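 Rats ate a high-fat, high-cholesterol diet for 14 days. During the second week they received the test compound daily by gavage at 30 mg/kg, in a carboxymethylcellulose/Tween-20 aqueous vehicle. Plasma lipids (total cholesterol, HDL-C, non-HDL-C) were read as percent change.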

[3] = target: T1, Sterol O-acyltransferase 1 (Mus musculus) (UniProt Q61263); assay: In vitro inhibitory activity against acyl coenzyme A:cholesterol acyltransferase 1 in cell culture assay using murine IC-21 macrophages at 0.1 uM
T1 sequence (whole entry): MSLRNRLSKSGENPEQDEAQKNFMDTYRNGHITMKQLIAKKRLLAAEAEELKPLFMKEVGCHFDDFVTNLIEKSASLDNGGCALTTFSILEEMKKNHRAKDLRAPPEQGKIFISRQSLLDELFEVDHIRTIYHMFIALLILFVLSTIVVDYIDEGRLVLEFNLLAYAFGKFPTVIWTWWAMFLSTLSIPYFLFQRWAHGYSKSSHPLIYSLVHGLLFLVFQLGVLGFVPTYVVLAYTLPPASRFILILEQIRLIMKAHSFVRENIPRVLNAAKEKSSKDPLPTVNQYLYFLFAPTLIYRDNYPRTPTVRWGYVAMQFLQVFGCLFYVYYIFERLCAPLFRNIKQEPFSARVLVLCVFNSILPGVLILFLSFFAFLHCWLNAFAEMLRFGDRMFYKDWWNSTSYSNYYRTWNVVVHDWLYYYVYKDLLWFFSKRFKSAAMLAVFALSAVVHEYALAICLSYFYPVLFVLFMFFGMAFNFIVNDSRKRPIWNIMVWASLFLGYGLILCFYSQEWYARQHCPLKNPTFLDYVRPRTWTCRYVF
Outline: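 IC-21 mouse macrophages were preincubated 16 h in serum-free DMEM with 20 µM albumin and phosphatidylserine/cholesterol vesicles. The vesicles were sonicated in 150 mM NaCl, 5 mM MOPS, 1 mM EDTA, pH 7.4, and filter-sterilized. Medium was then replaced with serum-free DMEM containing the compound in DMSO at 0.1 µM. Percent inhibition was read, with cell protein measured by the Lowry method.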

[4] = test system: Rattus norvegicus; assay: Percent change in non High Density Lipoproteins (HDL) in Chronic Cholesterol -Fed rat model at a dose 30 mg/kg
[5] = test system: Rattus norvegicus; assay: Percent change in total cholesterol (TC) in cholic acid (0.5%)-, cholesterol (1.5%) -, and peanut oil (5.5%)- fed rats at a dose 30 mg/kg.; assay type: functional
[6] = target: T2, Sterol O-acyltransferase 1 (Rattus norvegicus, UniProt O70536); assay: In vitro inhibitory activity against acyl coenzyme A:cholesterol acyltransferase 1 of liver microsomes isolated from cholesterol-fed rats.
T2 sequence (O70536 whole entry): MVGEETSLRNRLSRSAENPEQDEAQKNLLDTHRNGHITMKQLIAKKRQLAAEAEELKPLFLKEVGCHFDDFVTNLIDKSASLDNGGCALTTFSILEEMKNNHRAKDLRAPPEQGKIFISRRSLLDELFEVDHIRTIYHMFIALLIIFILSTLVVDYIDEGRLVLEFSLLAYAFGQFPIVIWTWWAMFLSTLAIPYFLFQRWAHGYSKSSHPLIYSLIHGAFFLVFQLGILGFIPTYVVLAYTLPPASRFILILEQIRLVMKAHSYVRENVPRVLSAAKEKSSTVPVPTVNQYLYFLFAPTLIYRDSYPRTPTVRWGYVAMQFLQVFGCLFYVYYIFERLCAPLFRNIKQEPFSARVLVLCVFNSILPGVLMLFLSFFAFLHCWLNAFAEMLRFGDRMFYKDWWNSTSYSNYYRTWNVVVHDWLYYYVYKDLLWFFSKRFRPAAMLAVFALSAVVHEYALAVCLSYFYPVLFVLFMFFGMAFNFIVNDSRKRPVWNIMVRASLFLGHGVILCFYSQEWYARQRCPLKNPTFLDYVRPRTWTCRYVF
Outline: (§3)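 ACAT inhibition was measured in hepatic microsomes isolated from cholesterol-fed rats. Each determination was run in triplicate, and IC50 was reported.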

[7] = test system: Rattus norvegicus; assay: Change in total cholesterol in Chronic Cholesterol-Fed rat model at dose 30 mg/kg; assay type: functional; outline: as §2
[8] = test system: Rattus norvegicus; assay: In vitro percent decrease in cholesterol activity at 30 mg/kg in acute rat screen; assay type: functional; settings: in the assay text read “In vivo” for “In vitro”
Outline: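 Rats received a single gavage dose of 30 mg/kg, suspended in carboxymethylcellulose/Tween-20 in water, followed by one high-fat, high-cholesterol meal. The read-out was inhibition of the overnight rise in plasma total cholesterol, as percent change.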

[9] = test system: Oryctolagus cuniculus; assay: Percent change in total cholesterol(TC) versus (T0)- at which drug intervention begins at a dose of 25 mg/kg in the chronic cholesterol-fed rabbit model; assay type: functional
Outline: (§4)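 Male New Zealand rabbits (1-1.5 kg) were meal-fed 50 g/day of chow with 0.5% cholesterol, 3% coconut oil and 3% peanut oil. After 1 week, compound was added to the diet for 2 weeks at 5 or 25 mg/kg. Plasma total cholesterol came from cardiac blood of fasted animals after nitrogen asphyxiation. It was compared with cholesterol-fed progression controls or with T0, the start of drug intervention, when plasma cholesterol was taken 24 h after the drug meal.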

[10] = test system: Oryctolagus cuniculus; assay: Oral bioactivity expressed as %inhibition after 4 hours of drug administration (dose 25 mg/kg) in rabbit bioassay; assay type: functional; outline: as §1
[11] = test system: Oryctolagus cuniculus; assay: % change in total cholesterol(TC) versus progression control (PC) with out drug intervention in chronic cholesterol-fed rabbit model at a dose of 25 mg/kg; assay type: functional; outline: as §4
[12] = test system: Oryctolagus cuniculus; assay: % change in total cholesterol(TC) versus (T0)- at which drug intervention begins at a dose of 5 mg/kg in chronic cholesterol-fed rabbit model; assay type: functional; outline: as §4
[13] = test system: Oryctolagus cuniculus; assay: % change in total cholesterol(TC) versus progression control (PC) with out drug intervention in chronic cholesterol-fed rabbit model at a dose of 5 mg/kg; assay type: functional; outline: as §4
[14] = test system: Rattus norvegicus; assay: Percent change in total cholesterol (TC) in cholic acid (0.5%) - cholesterol (1.5% - peanut oil (5.5%) - fed rats at a dose 30 mg/kg; assay type: functional
[15] = target: T3, Acyl-CoA:cholesterol acyltransferase (Oryctolagus cuniculus) (UniProt Q95214); settings: 25 mg/kg
T3 sequence (whole entry): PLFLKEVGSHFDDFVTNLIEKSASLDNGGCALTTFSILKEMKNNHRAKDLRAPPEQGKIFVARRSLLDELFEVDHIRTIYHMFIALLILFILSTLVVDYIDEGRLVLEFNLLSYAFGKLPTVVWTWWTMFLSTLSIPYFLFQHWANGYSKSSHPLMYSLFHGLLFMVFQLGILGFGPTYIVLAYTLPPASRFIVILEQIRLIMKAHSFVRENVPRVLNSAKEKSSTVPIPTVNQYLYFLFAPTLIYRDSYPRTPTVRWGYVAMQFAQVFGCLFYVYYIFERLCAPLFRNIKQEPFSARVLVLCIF

[16] = test system: Oryctolagus cuniculus; assay: Dose response in cholesterol fed rabbit after oral administration; assay type: functional
Outline: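 Cholesterol-fed rabbit model with oral dosing across a dose series, 8 animals per dose. Plasma cholesterol reduction was averaged at each dose. ED50, the dose lowering plasma total cholesterol 50%, was calculated from these mean responses with the median-effect equation.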

[17] = target: T3, Acyl-CoA:cholesterol acyltransferase (Oryctolagus cuniculus); settings: at 25 mg/kg
[18] = test system: Oryctolagus cuniculus; assay: Change in total cholesterol(TC) versus progression control (PC) with out drug intervention in chronic cholesterol-fed rabbit model at a dose of 5 mg/kg; assay type: functional; outline: as §4
[19] = test system: Oryctolagus cuniculus; assay: Change in total cholesterol(TC) versus (T0)- at which drug intervention begins at a dose of 5 mg/kg in chronic cholesterol-fed rabbit model; assay type: functional; outline: as §4
[20] = test system: Rattus norvegicus; assay: Effective dose to lower nonHDL-C in a cholesterol fed rat model in vivo; assay type: functional
[21] = test system: Oryctolagus cuniculus; assay: Change in total cholesterol(TC) versus progression control (PC) with out drug intervention in chronic cholesterol-fed rabbit model at a dose of 25 mg/kg; assay type: functional; outline: as §4
[22] = target: T4, Acyl-CoA:cholesterol acyltransferase (Oryctolagus cuniculus, UniProt Q95214); assay: Inhibitory concentration against Acyl coenzyme A:cholesterol acyltransferase 1 from rabbit intestine
T4 sequence (Q95214 whole entry): T3 sequence (whole entry)

[23] = test system: Acyl-CoA:cholesterol acyltransferase (Rattus norvegicus); assay: Ability to reduce cholesterol absorption, i.e. the appearance of lymph cholesteryl ester at a dose of 10 mg/kg
[24] = target: T2, Sterol O-acyltransferase 1; assay: Inhibitory concentration against Acyl coenzyme A:cholesterol acyltransferase 1 from rat liver; outline: as §3
[25] = test system: Rattus norvegicus; assay: % change in total cholesterol in Chronic Cholesterol-Fed rat model at dose 30 mg/kg; assay type: functional; outline: as §2
[26] = target: Sterol O-acyltransferase 1 (Mus musculus) (UniProt Q61263); assay: Percent change of compound against Acyl coenzyme A:cholesterol acyltransferase 1 in cell culture assay using murine IC-21 macrophages at 0.1(uM)

Row | Structure (SMILES) | inhibition [3] [%] | IC50 [6] [nM] | inhibition in vivo at 50 mg/kg [1] [%] | Change [2] [%] | Change [4] [%] | Change [5] [%] | inhibition in vivo at 25 mg/kg [10] [%] | Change [11] [%] | Change [13] [%] | further results
1 | C=CCCCCCCCCCn1nnc(C(C(=O)Nc2c(OC)cc(OC)cc2OC)c2ccccc2)n1 (stereo not given) | 54 | 54 | 26 | 102 | <77 | <56 |  |  |  | Change [7]: <72%
2 | CCCCCCCCCCCCn1nnc(C(C)C(=O)Nc2c(OC)cc(OC)cc2OC)n1 (stereo not given) | 49 | 31 |  |  |  |  |  |  |  | Change [14]: <55%
3 | CCCCCCCCCCC(C)(C)C(=O)Nc1c(OC)cc(OC)cc1OC [CL-976] |  |  |  |  |  |  |  |  |  | Change [15]: 19%; ED50 [16]: 21.8 mg/kg; inhibition [17]: 45%; Change [18]: <28%; Change [19]: 96%; ED50 [20]: 19 mg/kg; Change [21]: <54%
4 | CCCCCCCCCCCCn1nnc(C(=O)Nc2c(OC)cc(OC)cc2OC)n1 |  | 35600 |  |  |  |  |  |  |  | Change [26]: 21%

Now from value to compound, other results behind:

Row | inhibition [3] [%] | IC50 [6] [nM] | Structure (SMILES) | inhibition in vivo at 50 mg/kg [1] [%] | Change [2] [%] | Change [4] [%] | Change [5] [%] | inhibition in vivo at 25 mg/kg [10] [%] | Change [11] [%] | Change [13] [%] | further results
5 | 67 | 15 | CCCCCCCCCCCCc1nnn(C(C(=O)Nc2c(C(C)C)cccc2C(C)C)c2ccccc2)n1 (stereo not given) |  | 50 |  | <77 | 91 | <68 | <55 | Decrease [8]: 77%; Change [9]: <20%; Change [12]: 18%
6 | 37 | 25 | C=CCCCCCCCCCCn1nnc(C(C(=O)Nc2c(OC)cc(OC)cc2OC)c2ccccc2)n1 (stereo not given) | 37 | 98 | <58 | <63 |  |  |  | Change [7]: <52%
7 | 52 | 21 | CCCCCCCCCCCCc1nnn(C(C(=O)Nc2c(OC)cc(OC)cc2OC)c2ccccc2)n1 (stereo not given) |  |  |  | <65 | 0 | <68 | <63 | Decrease [8]: 65%; Change [12]: <11%
8 | 40 | 23 | CCCCCCCCCCCCn1nnc(C(C(=O)Nc2c(OC)cc(OC)cc2OC)c2ccccc2)n1 (stereo not given) | 4 | 83 | <68 | <63 | 0 | <78 | <71 | IC50 [22]: 8 nM; Change [9]: <38%; ED50 [16]: 0.1 mg/kg; Reduction [23]: 79%; IC50 [24]: 23 nM; Change [25]: <60%; ED50 [20]: 6.4 mg/kg
